Laboratory results published in ChEMBL document CHEMBL1811907, “Chemical and biological evaluation of dipeptidyl boronic acid proteasome inhibitors for use in prodrugs and pro-soft drugs targeting solid tumors” (J Med Chem, 2011).

Experiments:
HEK293 = assay: Ratio of IC50 for intracellular chymotrypsin-like activity of 20S proteasome in human HEK293 cells to IC50 for in vitro chymotrypsin-like activity of 20S proteasome; format: cell-based
[1] = Ratio of CC50 for human follicular small-cell lymphocytic leukemia cells to IC50 for chymotrypsin-like activity of 20S proteasome at pH 2.0
[2] = Inhibition of chymotrypsin-like activity of 20S proteasome using suc-LLVY-AMC as substrate preincubated for 10 mins before substrate addition at pH 2.0 by fluorescence assay
Outline: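 Inhibitor from 0.1 M ethanol stock diluted into pH 2.0 buffer (0.148 M HCl, 0.052 M KCl) and equilibrated overnight at room temperature (24 h per text). 20S proteasome SDS-activated, preincubated 10 min with inhibitor; Suc-LLVY-AMC added; fluorescence (ex 360/em 460 nm) read after 30 min. Assay-well pH checked. Quadruplicates; variable-slope sigmoidal fit.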

Mus musculus = species: Mus musculus; assay: Inhibition of proteasome in mouse tumor cells relative to inhibition in blood cells; format: subcellular; settings: concentration not given here
[3] = Inhibition of intracellular chymotrypsin-like activity of 20S proteasome in human HEK293 cells after 24 hrs by fluorescence plate reader; format: cell-based; settings: HEK293, 24 h
Outline: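 HEK 293 ZsGreen proteasome-sensor cells (stable ZsGreen–ornithine decarboxylase degron fusion, G418 maintenance) seeded 3.2 × 10⁴ per well, grown 24 h. Then 24 h with inhibitor at 37 °C, 5% CO₂. Cells lysed in HEPES/EDTA/5% Triton buffer for 1 h; fluorescence ex 485/em 535 nm. Quadruplicates; variable-slope sigmoidal fit.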

[4] = Cytotoxicity against human HEK293 cells after 24 hrs by MTT assay; format: cell-based
Outline: (§1)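 Cells seeded at 3.2 × 10⁴ per well, grown 24 h at 37 °C, 5% CO₂, then exposed to inhibitor dilutions 24 h. Inhibitor from 0.1 M ethanol stock, pre-equilibrated overnight in pH 2.0 or pH 7.6 buffer. MTT (5 mg/mL) added for 3 h; formazan dissolved overnight in acidic Triton/isopropanol; A570 read. Quadruplicates; variable-slope sigmoidal fit.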

[5] = Cytotoxicity against human FSCLL cells after 24 hrs by MTT assay; format: cell-based; outline: as §1
[6] = Ratio of CC50 for human follicular small-cell lymphocytic leukemia cells to IC50 for intracellular chymotrypsin-like activity of 20S proteasome in human HEK293 cells
[7] = Inhibition of chymotrypsin-like activity of 20S proteasome using suc-LLVY-AMC as substrate preincubated for 10 mins before substrate addition at pH 7.6 by fluorescence assay
Outline: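 Inhibitor from 0.1 M ethanol stock diluted into pH 7.6 buffer (25 mM HEPES, 0.5 mM EDTA) and equilibrated overnight at room temperature (24 h per text). SDS-activated 20S proteasome preincubated 10 min with inhibitor before Suc-LLVY-AMC; fluorescence ex 360/em 460 nm after 30 min. Quadruplicates; variable-slope sigmoidal fit.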

SMILES: CC(C)C[C@H](NC(=O)[C@H](Cc1ccccc1)NC(=O)c1cnccn1)B(O)O [BORTEZOMIB]
- Ratio IC50 (HEK293): 2.7
- Ratio CC50/IC50 [1]: 0.4
- IC50 [2]: 10 nM
- inhibition (Mus musculus): 44.8%
- IC50 [3]: 27 nM
- CC50 at 24 h [4]: 347 nM
- CC50 at 24 h [5]: 4 nM
- Ratio CC50/IC50 [6]: 0.16
- IC50 [7]: 14 nM
